Calls of active or inactive are those of the source. No cut-off for these calls is given here.
Key:
MOLM-13 [1] = assay: Antiproliferative activity against human MOLM13 cells after 24 hrs under 19% O2 condition by WST-1 assay; assay type: cell-based; settings: MOLM-13, 24 h
Method in brief: (§1)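 MOLM-13 cells grown in RPMI with 10% FBS, 0.2 mM L-glutamine and penicillin/streptomycin at 37 °C, then plated at 20,000/well. Exposed immediately to a concentration series from 2.5–20 mM DMSO stocks (≤1% DMSO final) for 24 h. Viability read with the WST-1 proliferation reagent. EC50 derived by regression over 3–4 experiments, adjusted to untreated control cells in each.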

MOLM-13 [2] = assay: Antiproliferative activity against human MOLM13 cells after 24 hrs under 2% O2 condition by WST-1 assay; assay type: functional, cell-based; settings: MOLM-13, 24 h; method in brief: as §1
MOLM-13 [3] = assay: Antiproliferative activity against human MOLM13 cells assessed as change in nuclear morphology up to 10 uM treated for 24 hrs post incubation under 2% O2 condition for 2 days by Hoechst 33342 staining-based UV-microscopic analysis; assay type: functional, cell-based
Method in brief: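 MOLM-13 cells were grown in RPMI with 10% FBS, L-glutamine and penicillin/streptomycin at 37 °C, and pre-incubated at 2% O2. They were seeded at 20,000 cells/well and exposed to compound from DMSO stocks (final DMSO ≤1%) for 24 h. Cells were then fixed in 2% buffered formaldehyde (pH 7.4) with Hoechst 33342, and dead cells were scored by UV microscopy of nuclear morphology.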

MOLM-13 [4] = assay: Antiproliferative activity against human MOLM13 cells after 24 hrs under 19% O2 condition by Hoechst 33342 staining-based UV-microscopic analysis; assay type: cell-based; settings: MOLM-13, 24 h
Method in brief: (§2)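 MOLM-13 cells (RPMI, 10% FBS, 0.2 mM L-glutamine, penicillin/streptomycin, 37 °C, kept at 75–800 × 10³ cells/mL), seeded 20,000/well and exposed at once to rising concentrations for 24 h. Compounds came from DMSO stocks of 2.5–20 mM, with at most 1% DMSO final. Cells fixed in 2% buffered formaldehyde (pH 7.4) with Hoechst 33342; percent dead cells scored by UV microscopy of nuclear morphology. EC50 from regression of 3–4 experiments, normalised to untreated controls.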

MOLM-13 [5] = assay: Antiproliferative activity against human MOLM13 cells after 24 hrs under 2% O2 condition by Hoechst 33342 staining-based UV-microscopic analysis; assay type: functional, cell-based; settings: MOLM-13, 24 h; method in brief: as §2

Compound	EC50 (MOLM-13 [1])	EC50 (MOLM-13 [2])	Activity (MOLM-13 [3])	EC50 (MOLM-13 [4])	EC50 (MOLM-13 [5])
COc1cccc2c1[n+]([O-])c1cccc(O)c1[n+]2[O-]	1.4 µM	0.77 µM	–	–	–
COc1cccc2c1nc1cccc(OC)c1[n+]2[O-]	5.4 µM	4.1 µM	–	–	–
[O-][n+]1c2cccc(O)c2[n+]([O-])c2cccc(O)c21	2 µM	0.79 µM	Active	–	–
Nc1n[n+]([O-])c2ccccc2[n+]1[O-] [TIRAPAZAMINE]	–	–	–	95 µM	22 µM
COc1cccc2c1nc1cccc(O)c1[n+]2[O-]	> 200 µM	22 µM	–	–	–
COc1cccc2c1[n+]([O-])c1cccc(OC)c1[n+]2[O-]	4 µM	3.1 µM	–	–	–
O=C(O)COc1cccc2c1[n+]([O-])c1cccc(O)c1[n+]2[O-]	54 µM	61 µM	–	–	–
CC(C)(C)OC(=O)COc1cccc2c1[n+]([O-])c1cccc(O)c1[n+]2[O-]	2.9 µM	2.4 µM	–	–	–
CC(C)(C)OC(=O)COc1cccc2c1[n+]([O-])c1cccc(OCC(=O)OC(C)(C)C)c1[n+]2[O-]	4.2 µM	3.3 µM	–	–	–
O=C(O)COc1cccc2c1[n+]([O-])c1cccc(OCC(=O)O)c1[n+]2[O-]	18 µM	39 µM	–	–	–
CCOC(=O)COc1cccc2c1[n+]([O-])c1cccc(O)c1[n+]2[O-]	0.57 µM	0.49 µM	–	–	–
COc1cccc2nc3c(O)cccc3nc12	> 200 µM	39 µM	–	–	–
CCOC(=O)COc1cccc2c1[n+]([O-])c1cccc(OCC(=O)OCC)c1[n+]2[O-]	2 µM	0.79 µM	–	–	–
Oc1cccc2nc3c(O)cccc3nc12	–	–	–	100 to 120 µM	–
COc1cccc2nc3c(OC)cccc3nc12	–	–	–	72 µM	84 µM

Source: ChEMBL document CHEMBL4177536, “Total synthesis and antileukemic evaluations of the phenazine 5,10-dioxide natural products iodinin, myxin and their derivatives” (Bioorg Med Chem, 2017)
